Legend:
[1] = target: Receptor tyrosine-protein kinase erbB-2 (Homo sapiens, UniProt P04626); experiment: Inhibition of human epidermal growth factor receptor (HER-2) using enzyme assay
Procedure, shortened: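 His6-tagged HER-2 cytoplasmic domain was expressed in Sf-9 cells and purified on Ni-NTA (about 80% pure). Enzyme (12.5 ng/well) was preincubated with compound 10 min at room temperature in HEPES pH 7.4. Autophosphorylation ran 1 h with MnCl2/Na3VO4/DTT buffer plus 0.1 mM ATP–50 mM MgCl2 (as added). Europium anti-phosphotyrosine time-resolved fluorescence was read at 340/615 nm. IC50 came from eight concentrations, mean of duplicates.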

SK-BR-3 = experiment: Inhibition of cell growth of SKBr3 cell lines using cell-based assay; format: functional; conditions: Homo sapiens
Procedure, shortened: (§1)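 Cells kept in RPMI-1640 with 5% fetal bovine serum and plated at 5.0 × 10^4/mL. Next day they were dosed at 0.5, 5, 50, 500 and 5000 ng/mL and cultured 2 days. Survival was read by sulforhodamine B. IC50 is the concentration inhibiting growth by 50%, taken from the five-point dose-response curve.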

SW-620 = experiment: Inhibition of cell growth of SW620 cell lines using cell-based assay; format: functional; conditions: Homo sapiens; procedure, shortened: as §1
[2] = target: Epidermal growth factor receptor (Homo sapiens, UniProt P00533); experiment: Inhibition of epidermal growth factor receptor using enzyme assay
Chain of Epidermal growth factor receptor (P00533 whole entry): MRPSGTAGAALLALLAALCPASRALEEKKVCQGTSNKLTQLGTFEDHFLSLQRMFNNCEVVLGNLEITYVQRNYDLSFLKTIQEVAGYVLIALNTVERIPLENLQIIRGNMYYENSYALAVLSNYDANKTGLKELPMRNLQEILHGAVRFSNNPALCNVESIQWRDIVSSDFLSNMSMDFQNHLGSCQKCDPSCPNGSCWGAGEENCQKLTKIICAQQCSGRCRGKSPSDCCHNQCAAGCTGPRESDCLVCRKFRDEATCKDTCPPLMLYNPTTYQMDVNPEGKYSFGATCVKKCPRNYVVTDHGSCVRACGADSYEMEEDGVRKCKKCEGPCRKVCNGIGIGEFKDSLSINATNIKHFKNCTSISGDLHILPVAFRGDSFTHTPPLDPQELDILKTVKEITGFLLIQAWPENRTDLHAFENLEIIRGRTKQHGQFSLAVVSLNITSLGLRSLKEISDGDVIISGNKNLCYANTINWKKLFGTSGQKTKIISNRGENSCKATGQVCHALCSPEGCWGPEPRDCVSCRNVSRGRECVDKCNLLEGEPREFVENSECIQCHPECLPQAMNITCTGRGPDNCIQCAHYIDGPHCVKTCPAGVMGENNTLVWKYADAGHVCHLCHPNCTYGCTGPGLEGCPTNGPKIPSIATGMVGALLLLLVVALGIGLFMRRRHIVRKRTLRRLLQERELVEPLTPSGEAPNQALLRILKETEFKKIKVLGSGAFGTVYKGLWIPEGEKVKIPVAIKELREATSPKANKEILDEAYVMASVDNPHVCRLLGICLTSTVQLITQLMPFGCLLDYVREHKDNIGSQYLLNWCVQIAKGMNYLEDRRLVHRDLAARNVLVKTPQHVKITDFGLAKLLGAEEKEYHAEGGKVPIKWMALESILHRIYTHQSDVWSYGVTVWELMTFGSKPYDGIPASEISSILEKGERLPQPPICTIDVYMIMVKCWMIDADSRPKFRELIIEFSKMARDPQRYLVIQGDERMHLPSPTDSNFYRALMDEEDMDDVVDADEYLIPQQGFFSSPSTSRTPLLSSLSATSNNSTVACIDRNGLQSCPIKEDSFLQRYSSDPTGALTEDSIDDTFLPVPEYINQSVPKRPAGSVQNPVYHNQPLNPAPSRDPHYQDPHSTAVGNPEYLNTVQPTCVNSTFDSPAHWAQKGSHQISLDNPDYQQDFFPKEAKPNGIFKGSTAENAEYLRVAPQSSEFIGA

A-431 [3] = experiment: Inhibition of human epidermoid carcinoma xenograft (A431) tumor growth; format: functional, cell-based
Procedure, shortened: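 Female athymic nu/nu mice received 5 × 10^6 A431 cells sc in the flank. At 80–120 mg tumor mass they were randomized, 10 per group. Dosing was oral, once daily on days 1–10, 40 mg/kg in 0.2% Klucel, with a vehicle control. Tumor mass [(length × width²)/2] was measured every 7 days from day 8 to 29. Relative growth is versus day 0, compared by Student t-test of log values.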

A-431 [4] = experiment: Inhibition of cell growth of human epidermoid carcinoma xenograft (A431) model using cell based assay; format: functional

Chain of Receptor tyrosine-protein kinase erbB-2 (P04626 whole entry, the tested form may be a part): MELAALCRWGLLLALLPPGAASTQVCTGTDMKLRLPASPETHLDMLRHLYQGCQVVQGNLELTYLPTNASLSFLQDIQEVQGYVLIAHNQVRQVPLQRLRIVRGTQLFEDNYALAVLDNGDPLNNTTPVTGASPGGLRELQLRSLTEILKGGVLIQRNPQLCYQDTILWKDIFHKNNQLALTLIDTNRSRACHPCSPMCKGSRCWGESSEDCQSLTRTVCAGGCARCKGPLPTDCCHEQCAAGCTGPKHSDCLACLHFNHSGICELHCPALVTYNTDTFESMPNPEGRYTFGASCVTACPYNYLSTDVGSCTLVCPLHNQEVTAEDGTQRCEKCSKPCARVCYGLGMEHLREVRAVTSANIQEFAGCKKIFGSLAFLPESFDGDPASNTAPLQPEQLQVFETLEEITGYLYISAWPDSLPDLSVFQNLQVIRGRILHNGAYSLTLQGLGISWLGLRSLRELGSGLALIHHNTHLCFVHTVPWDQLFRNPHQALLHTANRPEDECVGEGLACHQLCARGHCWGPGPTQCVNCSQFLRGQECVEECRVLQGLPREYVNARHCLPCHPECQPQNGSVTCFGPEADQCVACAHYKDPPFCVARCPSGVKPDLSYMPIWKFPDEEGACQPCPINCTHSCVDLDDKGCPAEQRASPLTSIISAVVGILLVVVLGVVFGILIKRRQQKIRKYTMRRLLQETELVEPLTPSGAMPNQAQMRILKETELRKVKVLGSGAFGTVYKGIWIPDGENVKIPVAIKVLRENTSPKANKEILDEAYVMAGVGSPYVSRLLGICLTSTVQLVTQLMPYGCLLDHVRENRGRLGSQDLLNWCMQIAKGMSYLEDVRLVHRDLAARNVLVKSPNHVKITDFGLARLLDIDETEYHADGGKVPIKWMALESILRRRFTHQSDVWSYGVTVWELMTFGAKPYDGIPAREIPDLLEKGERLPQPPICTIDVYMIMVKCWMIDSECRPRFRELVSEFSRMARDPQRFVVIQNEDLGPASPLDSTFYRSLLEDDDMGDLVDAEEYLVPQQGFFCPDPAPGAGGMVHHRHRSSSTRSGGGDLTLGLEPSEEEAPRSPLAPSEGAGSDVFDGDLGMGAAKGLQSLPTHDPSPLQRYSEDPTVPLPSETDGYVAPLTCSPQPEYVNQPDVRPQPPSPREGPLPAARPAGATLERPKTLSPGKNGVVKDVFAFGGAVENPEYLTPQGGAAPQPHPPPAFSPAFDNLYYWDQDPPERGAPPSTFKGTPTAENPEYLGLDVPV

Row | IC50 [1] [nM] | IC50 (SK-BR-3) [nM] | IC50 (SW-620) [nM] | IC50 [2] [nM] | IC50 (A-431 [3]) [nM] | IC50 (A-431 [4]) [nM] | SMILES
1 | 16 | 43 |  |  |  |  | O=C(C#CCO)Nc1ccc2ncnc(Nc3cccc(Br)c3)c2c1
2 | 21700 | 742 | 12500 |  |  |  | C/C=C\C(=O)Nc1ccc2ncnc(Nc3cccc(Br)c3)c2c1
3 | 85 | 1 | 289 | 71 | 33 |  | C=CCN(C)CC#CC(=O)Nc1ccc2ncnc(Nc3cccc(Br)c3)c2c1
4 | 1160 | 2 | 2390 | 73 |  | 194 | CCN(CC)C/C=C/C(=O)Nc1ccc2ncnc(Nc3cccc(Br)c3)c2c1
5 | 177 | 2 | 198 | 62 |  | 42 | CCCN(CC#CC(=O)Nc1ccc2ncnc(Nc3cccc(Br)c3)c2c1)CCC
6 | 91300 | 1100 | 13100 |  |  |  | C/C=C/C(=O)Nc1ccc2ncnc(Nc3cccc(Br)c3)c2c1
7 | 2920 | 13 | 2860 | 194 |  | 353 | COC[C@@H]1CCCN1C/C=C\C(=O)Nc1ccc2ncnc(Nc3cccc(Br)c3)c2c1
8 | 414 | 3 | 7530 | 14 |  | 329 | CN(C/C=C/C(=O)Nc1ccc2ncnc(Nc3cccc(Br)c3)c2c1)CCO
9 | 378 | 17 | 1500 |  |  |  | CC#CC(=O)Nc1ccc2ncnc(Nc3cccc(Br)c3)c2c1
10 | 162 | 4 | 302 | 97 |  | 94 | CC(C)N(CC#CC(=O)Nc1ccc2ncnc(Nc3cccc(Br)c3)c2c1)C(C)C
11 | 33 | 46 | 1730 | 9 |  | 268 | COCC#CC(=O)Nc1ccc2ncnc(Nc3cccc(Br)c3)c2c1
12 | 634 | 3 | 5890 | 62 |  | 564 | COCCN(C)C/C=C/C(=O)Nc1ccc2ncnc(Nc3cccc(Br)c3)c2c1
13 | 38 | 6 | 610 | 12 |  | 111 | CCN(CC)CC#CC(=O)Nc1ccc2ncnc(Nc3cccc(Br)c3)c2c1
14 | 122 | 92 | 2080 | 59 | 306 |  | COCOCC#CC(=O)Nc1ccc2ncnc(Nc3cccc(Br)c3)c2c1
15 | 116 | 9 | 945 | 65 |  | 77 | COCCOCC#CC(=O)Nc1ccc2ncnc(Nc3cccc(Br)c3)c2c1
16 | 5040 | 478 | 10500 | 115 |  | 2340 | CN1CCC=C(C(=O)Nc2ccc3ncnc(Nc4cccc(Br)c4)c3c2)C1
17 | 15200 | 2220 | 20700 |  |  |  | C=C(C)C(=O)Nc1ccc2ncnc(Nc3cccc(Br)c3)c2c1
18 | 8830 | 370 | 12100 | 1130 |  | 8500 | COC/C=C/C(=O)Nc1ccc2ncnc(Nc3cccc(Br)c3)c2c1
19 | 14 | 11 | 530 |  |  |  | CN(C)CC#CC(=O)Nc1ccc2ncnc(Nc3cccc(Br)c3)c2c1
20 | 1910 | 2 | 2620 | 131 |  | 222 | COC[C@@H]1CCCN1C/C=C/C(=O)Nc1ccc2ncnc(Nc3cccc(Br)c3)c2c1
21 | 301 | 2 | 2340 |  |  |  | CN(C)C/C=C/C(=O)Nc1ccc2ncnc(Nc3cccc(Br)c3)c2c1
22 | 113 | 4 | 232 | 85 |  | 77 | CC(C)N(C)CC#CC(=O)Nc1ccc2ncnc(Nc3cccc(Br)c3)c2c1
23 | 15600 | 568 | 11100 | 1120 |  | 1370 | O=C(/C=C/Cn1cccn1)Nc1ccc2ncnc(Nc3cccc(Br)c3)c2c1
24 | 114 | 15 | 4130 |  | 95 |  | C=CC(=O)Nc1ccc2ncnc(Nc3cccc(Br)c3)c2c1
25 | 458 | 3 | 470 | 107 | 128 |  | C=C(CN1CCOCC1)C(=O)Nc1ccc2ncnc(Nc3cccc(Br)c3)c2c1
26 | 1430 | 2 | 2280 | 90 |  | 145 | CCCN(C/C=C/C(=O)Nc1ccc2ncnc(Nc3cccc(Br)c3)c2c1)CCC
27 | 733 | 1 | 10100 | 85 |  | 616 | COC[C@H]1CCCN1C/C=C/C(=O)Nc1ccc2ncnc(Nc3cccc(Br)c3)c2c1
28 | 25700 | 1760 | 12100 | 250 | 2100 |  | CN(C)/C=C/C(=O)Nc1ccc2ncnc(Nc3cccc(Br)c3)c2c1

Row | SMILES | IC50 [1] [nM] | IC50 (SK-BR-3) [nM] | IC50 (SW-620) [nM] | IC50 [2] [nM] | IC50 (A-431 [3]) [nM] | IC50 (A-431 [4]) [nM]
29 | O=C(C#CCN1CCSCC1)Nc1ccc2ncnc(Nc3cccc(Br)c3)c2c1 | 124 | 2 | 581 | 95 |  | 83
30 | O=C(/C=C/CN1CCSCC1)Nc1ccc2ncnc(Nc3cccc(Br)c3)c2c1 | 2810 | 12 | 8470 | 203 |  | 589
31 | O=C(/C=C/CN1CCOCC1)Nc1ccc2ncnc(Nc3cccc(Br)c3)c2c1 | 2780 | 13 | 10700 | 74 |  | 1890
32 | CCN1CCN(CC#CC(=O)Nc2ccc3ncnc(Nc4cccc(Br)c4)c3c2)CC1 | 183 | 62 | 4600 | 65 |  | 598
33 | O=C(C#CCN1CCCCC1)Nc1ccc2ncnc(Nc3cccc(Br)c3)c2c1 | 73 | 2 | 302 | 57 |  | 32
34 | O=C(/C=C/CN1CCC(N2CCCCC2)CC1)Nc1ccc2ncnc(Nc3cccc(Br)c3)c2c1 | 1590 | 10 | 4150 | 68 |  | 756
35 | COCC1CCCN1CC#CC(=O)Nc1ccc2ncnc(Nc3cccc(Br)c3)c2c1 (centres undefined) | 117 | 2 | 324 | 65 |  | 81
36 | O=C(C#CCN1CCOCC1)Nc1ccc2ncnc(Nc3cccc(Br)c3)c2c1 | 53 | 2 | 1660 | 20 |  | 150
37 | O=C(/C=C/N1CCOCC1)Nc1ccc2ncnc(Nc3cccc(Br)c3)c2c1 | 4180 | 1020 | 2020 | 215 | 1080 | 
38 | O=C(/C=C/CN1CCCCC1)Nc1ccc2ncnc(Nc3cccc(Br)c3)c2c1 | 1560 | 4 | 2680 | 106 |  | 182
